“And” between values parts separate entries of the source, which are not always exact repeats. Identical values can stand only once.
Tested on: Fibroblast
Test: Multiplex assay against human fibroblast
Format: toxicity, cell-based
In short: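 Live cells were stained at seeding with Hoechst33342, BioTracker Green Microtubule Cytoskeleton Dye, MitoTracker Red and Annexin V Alexa Fluor 680, then imaged on a CQ1 microscope at 37°C and 5% CO2 after compound addition. CellPathfinder machine-learning gating split cells into Hoechst high-intensity objects or normal cells. Normal cells were split into healthy, pyknosed or fragmented nuclei, and pyknosed cells into mitotic or apoptotic. Tubulin, mitochondrial-mass and membrane-permeability phenotypes are per cents of healthy-nucleus cells.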

[1] = 12 h, 1 µM, compound concentration 1 uM
[2] = 12 h, 10 µM, compound concentration 10 uM
[3] = 24 h, 1 µM, compound concentration 1 uM
[4] = 24 h, 10 µM, compound concentration 10 uM
[5] = 48 h, 1 µM, compound concentration 1 uM
[6] = 48 h, 10 µM, compound concentration 10 uM

Compound: FC(F)(F)c1ccccc1-c1cc(C(F)(F)F)c2[nH]c(C3=NOC4(CCCCC4)C3)nc2c1
- Population Apoptotic (%) [1]: 11.43% and 13.33%
- Population Fragmented Nuclei (%) [1]: 11.76% and 2.87%
- Population Healthy Nuclei (%) [1]: 56.56% and 79.89%
- Population Hoechst High Intensity Objects (%) [1]: 0%
- Population Membrane Permeable-Phenotype (%) [1]: 8% and 4.32%
- Population Mitochondria Different-Phenotype (%) [1]: 4.8% and 10.07%
- Population Mitotic Cells (%) [1]: 88.57% and 86.67%
- Population Normal (%) [1]: 100%
- Population Pyknosed Nuclei (%) [1]: 31.67% and 17.24%
- Population Tubulin-Different-Phenotype (%) [1]: 12.8% and 20.14%
- Total Cell Count [1]: 221 and 174
- Population Apoptotic (%) [2]: 7.62% and 14.29%
- Population Fragmented Nuclei (%) [2]: 10% and 8.05%
- Population Healthy Nuclei (%) [2]: 42.27% and 63.79%
- Population Hoechst High Intensity Objects (%) [2]: 0%
- Population Membrane Permeable-Phenotype (%) [2]: 12.9% and 5.41%
- Population Mitochondria Different-Phenotype (%) [2]: 19.35% and 15.32%
- Population Mitotic Cells (%) [2]: 92.38% and 85.71%
- Population Normal (%) [2]: 100%
- Population Pyknosed Nuclei (%) [2]: 47.73% and 28.16%
- Population Tubulin-Different-Phenotype (%) [2]: 30.11% and 51.35%
- Total Cell Count [2]: 220 and 174
- Population Apoptotic (%) [3]: 10.91% and 15.62%
- Population Fragmented Nuclei (%) [3]: 8.06% and 4.79%
- Population Healthy Nuclei (%) [3]: 69.76% and 78.19%
- Population Hoechst High Intensity Objects (%) [3]: 0%
- Population Membrane Permeable-Phenotype (%) [3]: 3.47% and 3.4%
- Population Mitochondria Different-Phenotype (%) [3]: 7.51% and 4.08%
- Population Mitotic Cells (%) [3]: 89.09% and 84.38%
- Population Normal (%) [3]: 100%
- Population Pyknosed Nuclei (%) [3]: 22.18% and 17.02%
- Population Tubulin-Different-Phenotype (%) [3]: 17.92% and 18.37%
- Total Cell Count [3]: 248 and 188
- Population Apoptotic (%) [4]: 13% and 17.86%
- Population Fragmented Nuclei (%) [4]: 7.66% and 9.09%
- Population Healthy Nuclei (%) [4]: 44.5% and 60.96%
- Population Hoechst High Intensity Objects (%) [4]: 0%
- Population Membrane Permeable-Phenotype (%) [4]: 7.53% and 4.39%
- Population Mitochondria Different-Phenotype (%) [4]: 25.81% and 29.82%
- Population Mitotic Cells (%) [4]: 87% and 82.14%
- Population Normal (%) [4]: 100%
- Population Pyknosed Nuclei (%) [4]: 47.85% and 29.95%
- Population Tubulin-Different-Phenotype (%) [4]: 69.89% and 65.79%
- Total Cell Count [4]: 209 and 187
- Population Apoptotic (%) [5]: 20.83% and 16.67%
- Population Fragmented Nuclei (%) [5]: 8.37% and 6.59%
- Population Healthy Nuclei (%) [5]: 82.51% and 86.81%
- Population Hoechst High Intensity Objects (%) [5]: 0%
- Population Membrane Permeable-Phenotype (%) [5]: 1.38% and 1.27%
- Population Mitochondria Different-Phenotype (%) [5]: 10.14% and 2.53%
- Population Mitotic Cells (%) [5]: 79.17% and 83.33%
- Population Normal (%) [5]: 100%
- Population Pyknosed Nuclei (%) [5]: 9.13% and 6.59%
- Population Tubulin-Different-Phenotype (%) [5]: 7.83% and 18.99%
- Total Cell Count [5]: 263 and 182
- Population Fragmented Nuclei (%) [6]: 9.33% and 11.92%
- Population Healthy Nuclei (%) [6]: 78.22% and 73.06%
- Population Hoechst High Intensity Objects (%) [6]: 0%
- Population Membrane Permeable-Phenotype (%) [6]: 0.57% and 4.26%
- Population Mitochondria Different-Phenotype (%) [6]: 13.64% and 7.8%
- Population Mitotic Cells (%) [6]: 96.43% and 55.17%
- Population Normal (%) [6]: 100%
- Population Pyknosed Nuclei (%) [6]: 12.44% and 15.03%
- Population Tubulin-Different-Phenotype (%) [6]: 38.64% and 60.99%
- Total Cell Count [6]: 225 and 193

Compound: CCOc1ccccc1C(=O)NCC1(N2CCN(CC)CC2)CCCCC1
- Population Apoptotic (%) [1]: 8% and 22.22%
- Population Healthy Nuclei (%) [1]: 51.46% and 68.29%
- Population Hoechst High Intensity Objects (%) [1]: 0%
- Population Membrane Permeable-Phenotype (%) [1]: 3.41% and 2.98%
- Population Mitochondria Different-Phenotype (%) [1]: 3.41% and 11.31%
- Population Mitotic Cells (%) [1]: 92% and 77.78%
- Population Normal (%) [1]: 100%
- Population Pyknosed Nuclei (%) [1]: 29.24% and 25.61%
- Population Tubulin-Different-Phenotype (%) [1]: 10.23% and 23.81%
- Total Cell Count [1]: 171 and 246
- Population Apoptotic (%) [2]: 12.35% and 12.82%
- Population Fragmented Nuclei (%) [2]: 13.04% and 5.43%
- Population Healthy Nuclei (%) [2]: 42.93% and 73.37%
- Population Hoechst High Intensity Objects (%) [2]: 0%
- Population Membrane Permeable-Phenotype (%) [2]: 5.06% and 9.63%
- Population Mitochondria Different-Phenotype (%) [2]: 41.77% and 25.19%
- Population Mitotic Cells (%) [2]: 87.65% and 87.18%
- Population Normal (%) [2]: 100%
- Population Pyknosed Nuclei (%) [2]: 44.02% and 21.2%
- Population Tubulin-Different-Phenotype (%) [2]: 65.82% and 80.74%
- Total Cell Count [2]: 184
- Population Apoptotic (%) [3]: 15.79% and 31.25%
- Population Fragmented Nuclei (%) [3]: 10.24% and 5.42%
- Population Healthy Nuclei (%) [3]: 66.87% and 81.25%
- Population Hoechst High Intensity Objects (%) [3]: 0%
- Population Membrane Permeable-Phenotype (%) [3]: 1.8% and 4.1%
- Population Mitochondria Different-Phenotype (%) [3]: 4.5% and 8.72%
- Population Mitotic Cells (%) [3]: 84.21% and 68.75%
- Population Normal (%) [3]: 100%
- Population Pyknosed Nuclei (%) [3]: 22.89% and 13.33%
- Population Tubulin-Different-Phenotype (%) [3]: 12.61% and 24.1%
- Total Cell Count [3]: 166 and 240
- Population Apoptotic (%) [4]: 12.5% and 5.13%
- Population Fragmented Nuclei (%) [4]: 13.66% and 11.26%
- Population Healthy Nuclei (%) [4]: 62.93% and 71.17%
- Population Hoechst High Intensity Objects (%) [4]: 0%
- Population Membrane Permeable-Phenotype (%) [4]: 3.1% and 5.06%
- Population Mitochondria Different-Phenotype (%) [4]: 45.74% and 22.78%
- Population Mitotic Cells (%) [4]: 87.5% and 94.87%
- Population Normal (%) [4]: 100%
- Population Pyknosed Nuclei (%) [4]: 23.41% and 17.57%
- Population Tubulin-Different-Phenotype (%) [4]: 68.22% and 84.81%
- Total Cell Count [4]: 205 and 222
- Population Apoptotic (%) [5]: 21.43% and 23.08%
- Population Fragmented Nuclei (%) [5]: 13.04% and 10.42%
- Population Healthy Nuclei (%) [5]: 79.35% and 84.17%
- Population Hoechst High Intensity Objects (%) [5]: 0%
- Population Membrane Permeable-Phenotype (%) [5]: 0.68% and 0.5%
- Population Mitotic Cells (%) [5]: 78.57% and 76.92%
- Population Normal (%) [5]: 100%
- Population Pyknosed Nuclei (%) [5]: 7.61% and 5.42%
- Population Tubulin-Different-Phenotype (%) [5]: 8.9% and 21.29%
- Total Cell Count [5]: 184 and 240
- Population Apoptotic (%) [6]: 15.79% and 45.16%
- Population Fragmented Nuclei (%) [6]: 15.15% and 7.88%
- Population Healthy Nuclei (%) [6]: 76.62% and 79.25%
- Population Hoechst High Intensity Objects (%) [6]: 1.28% and 0%
- Population Membrane Permeable-Phenotype (%) [6]: 3.39% and 4.71%
- Population Mitochondria Different-Phenotype (%) [6]: 27.12% and 15.18%
- Population Mitotic Cells (%) [6]: 84.21% and 54.84%
- Population Normal (%) [6]: 98.72% and 100%
- Population Pyknosed Nuclei (%) [6]: 8.23% and 12.86%
- Population Tubulin-Different-Phenotype (%) [6]: 62.15% and 89.01%
- Total Cell Count [6]: 234 and 241

Compound: Cl.c1ccc2c(c1)CCC[C@H]2Nc1nc2ccccc2[nH]1
- Population Apoptotic (%) [1]: 11.32% and 10.42%
- Population Fragmented Nuclei (%) [1]: 9.36% and 5.1%
- Population Healthy Nuclei (%) [1]: 64.53% and 70.41%
- Population Hoechst High Intensity Objects (%) [1]: 0%
- Population Membrane Permeable-Phenotype (%) [1]: 6.11% and 2.17%
- Population Mitochondria Different-Phenotype (%) [1]: 6.87% and 9.42%
- Population Mitotic Cells (%) [1]: 88.68% and 89.58%
- Population Normal (%) [1]: 100%
- Population Pyknosed Nuclei (%) [1]: 26.11% and 24.49%
- Population Tubulin-Different-Phenotype (%) [1]: 18.32% and 18.12%
- Total Cell Count [1]: 203 and 196
- Population Apoptotic (%) [2]: 5% and 13.89%
- Population Fragmented Nuclei (%) [2]: 8.94% and 7.57%
- Population Healthy Nuclei (%) [2]: 46.37% and 72.97%
- Population Hoechst High Intensity Objects (%) [2]: 0%
- Population Membrane Permeable-Phenotype (%) [2]: 8.43% and 2.96%
- Population Mitochondria Different-Phenotype (%) [2]: 10.84% and 15.56%
- Population Mitotic Cells (%) [2]: 95% and 86.11%
- Population Normal (%) [2]: 100%
- Population Pyknosed Nuclei (%) [2]: 44.69% and 19.46%
- Population Tubulin-Different-Phenotype (%) [2]: 24.1% and 30.37%
- Total Cell Count [2]: 179 and 185
- Population Apoptotic (%) [3]: 11.36% and 6.25%
- Population Fragmented Nuclei (%) [3]: 6.72% and 4.74%
- Population Healthy Nuclei (%) [3]: 74.79% and 78.42%
- Population Hoechst High Intensity Objects (%) [3]: 0%
- Population Membrane Permeable-Phenotype (%) [3]: 4.49% and 2.01%
- Population Mitochondria Different-Phenotype (%) [3]: 8.43% and 5.37%
- Population Mitotic Cells (%) [3]: 88.64% and 93.75%
- Population Normal (%) [3]: 100%
- Population Pyknosed Nuclei (%) [3]: 18.49% and 16.84%
- Population Tubulin-Different-Phenotype (%) [3]: 17.98% and 10.07%
- Total Cell Count [3]: 238 and 190
- Population Apoptotic (%) [4]: 6.56% and 11.11%
- Population Fragmented Nuclei (%) [4]: 8.38% and 10.7%
- Population Healthy Nuclei (%) [4]: 57.54% and 74.87%
- Population Hoechst High Intensity Objects (%) [4]: 0%
- Population Membrane Permeable-Phenotype (%) [4]: 2.91% and 1.43%
- Population Mitochondria Different-Phenotype (%) [4]: 13.59% and 7.86%
- Population Mitotic Cells (%) [4]: 93.44% and 88.89%
- Population Normal (%) [4]: 100%
- Population Pyknosed Nuclei (%) [4]: 34.08% and 14.44%
- Population Tubulin-Different-Phenotype (%) [4]: 35.92% and 30.71%
- Total Cell Count [4]: 179 and 187
- Population Apoptotic (%) [5]: 7.14% and 20%
- Population Fragmented Nuclei (%) [5]: 7.17% and 4.5%
- Population Healthy Nuclei (%) [5]: 87.25% and 88%
- Population Hoechst High Intensity Objects (%) [5]: 0%
- Population Membrane Permeable-Phenotype (%) [5]: 0.91% and 2.27%
- Population Mitochondria Different-Phenotype (%) [5]: 9.13% and 3.98%
- Population Mitotic Cells (%) [5]: 92.86% and 80%
- Population Normal (%) [5]: 100%
- Population Pyknosed Nuclei (%) [5]: 5.58% and 7.5%
- Population Tubulin-Different-Phenotype (%) [5]: 5.48% and 13.64%
- Total Cell Count [5]: 251 and 200
- Population Apoptotic (%) [6]: 21.05% and 50%
- Population Fragmented Nuclei (%) [6]: 12.39% and 11.11%
- Population Healthy Nuclei (%) [6]: 78.9% and 84.44%
- Population Hoechst High Intensity Objects (%) [6]: 0%
- Population Membrane Permeable-Phenotype (%) [6]: 1.74% and 4.21%
- Population Mitochondria Different-Phenotype (%) [6]: 6.4% and 3.68%
- Population Mitotic Cells (%) [6]: 78.95% and 50%
- Population Normal (%) [6]: 100%
- Population Pyknosed Nuclei (%) [6]: 8.72% and 4.44%
- Population Tubulin-Different-Phenotype (%) [6]: 19.19% and 32.11%
- Total Cell Count [6]: 218 and 225
